# Rows were chosen to be rich in hits. Some 2.7% of all compounds tested hit in one or more screens of this group.
# HTRA1 inh: HTRA1 (human) protease inhibition. Q92743. recombinant HTRA1, FP-rhodamine activity-based probe, fluorescence polarization. inhibition, % at 5.96 µM. hit rate 0.5% among 340,000; in the data active = inhibition above about 36%;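 note: 0% = enzyme with DMSO and 100% = wells lacking enzyme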
# Target sequence (Q92743 whole entry, looked up): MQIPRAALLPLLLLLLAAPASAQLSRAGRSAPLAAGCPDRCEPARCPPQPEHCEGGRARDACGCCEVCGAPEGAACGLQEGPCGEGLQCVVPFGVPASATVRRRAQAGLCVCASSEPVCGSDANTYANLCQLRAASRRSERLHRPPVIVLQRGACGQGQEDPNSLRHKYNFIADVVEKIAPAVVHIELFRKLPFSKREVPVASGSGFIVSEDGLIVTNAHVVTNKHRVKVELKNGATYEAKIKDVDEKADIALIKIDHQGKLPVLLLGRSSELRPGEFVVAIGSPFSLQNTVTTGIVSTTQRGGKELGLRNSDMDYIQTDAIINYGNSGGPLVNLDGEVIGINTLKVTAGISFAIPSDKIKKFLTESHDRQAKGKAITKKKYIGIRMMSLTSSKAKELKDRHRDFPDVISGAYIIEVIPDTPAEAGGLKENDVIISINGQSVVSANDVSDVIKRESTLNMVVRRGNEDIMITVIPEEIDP
# mABHD4 FP: ABHD4 (mouse) inhibition, primary FP screen. Q8VD66. purified mABHD4, FP-Rh probe fluorescence polarization. inhibition, % at 8.92 µM. hit rate 0.54% among 370,000. AID 720543;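 active = inhibition exceeding the mean over every tested compound plus 3 SD, cut at about 30% in these data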;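 note: 0% = plate median of compound wells and 100% = S159A mutant with DMSO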
#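 Assay system: wild-type mouse ABHD4 protein; compound: single nominal dose of 8.92 µM, 0.89% DMSO final; schedule: 45 min + 60 min at 25 °C; measured by: FP readout, ex 525 nm / em 598 nm; evaluation: % inhibition of FP-Rh probe binding versus controls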
# SIAE primary: human SIAE inhibition, primary screen. inhibition, % at 9.66 µM. hit rate 0.69% among 370,000. AID 1053197. SIAE FP-Rh probe binding, fluorescence polarization;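 active = inhibition above a cutoff: mean of compounds within the control limits plus 3 SD of those, cut at about 17% in these data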;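 note: 0% = plate median of compound wells and 100% = probe without SIAE protein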
# PRMT1 inh: PRMT1 (human) inhibition, primary screen; Q99873; recombinant PRMT1, activity-based probe fluorescence polarization; inhibition, % at 2.79 µM; hit rate 1.3% among 370,000; AID 652257;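 active = inhibition above about 21% made by adding two undisclosed values, limit read from the data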
# TCR-CD3 inh: human TCR-CD3 binding inhibition; TAMRA-labeled TCR probe fluorescence, biochemical; inhibition, % at 9.4 µM; hit rate 0.37% among 360,000; AID 651800; in the data active = inhibition above about 19%;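 note: recombinant mutant TCR 2C K166C tagged with TAMRA read by polarization; 0% = receptor in buffer alone and 100% = receptor with positive control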
# HTRA1 inh conf: confirmation of human HTRA1 inhibitors; recombinant HTRA1, FP-rhodamine activity-based probe, fluorescence polarization; hit rate 66% among 1,600; AID 540248; shares compounds with HTRA1 inh; inhibition, % at 5.96 µM;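 active = mean inhibition over three repeats above a set limit taken from the earlier primary screen, cut at about 37% in these data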;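 note: 0% = HTRA1 with DMSO and 100% = wells lacking HTRA1; inhibitors block probe binding so polarization drops and inhibition rises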
# An asterisk follows results filed as active; . = no result given.
SMILES,HTRA1 inh,mABHD4 FP,SIAE primary,PRMT1 inh,TCR-CD3 inh,others
CN1CCN(c2ccc([N+](=O)[O-])c3no[n+]([O-])c23)CC1,-23,-5,-14,112*,1,
CC1=C(C(=O)O)N2C(=O)[C@@H](NC(=O)CCCC(=O)O)[C@H]2SC1,-3,0,-8,23*,-14,
CC(=O)c1ccc2c(c1)C1C(Cl)C(Sc3ccccc3[N+](=O)[O-])CC1C(c1ccccc1)N2 (stereo not given),17,24,18*,17,6,
COc1cc(C2c3cc4c(cc3CC3COC(=O)C32)OCO4)cc(OC)c1OC (stereo not given),-2,5,1,22*,-1,
CCOC(=O)c1ccc(N=Cc2c(O)n(-c3ccc(OC)cc3)c(=S)[nH]c2=O)cc1,-11,1,-33,1,-39,
Cc1cccc(OP(N)(=O)Oc2cccc(C)c2C)c1C,-1,-15,-1,9,-6,
CN1C(=O)C(=Cc2ccccc2Oc2ccc(Cl)cc2)C(=O)N(C)C1=O,-16,-3,3,21*,7,
COC(=O)C1=C(C(=O)OC)SC2(S1)C(C(=O)OC)=C(C(=O)OC)Sc1c2ssc1=O,10,8,2,105*,-4,
O=c1c2ccccc2[se]n1-c1ccccc1,1,25,6,95*,-1,
CCCN1CCc2cccc3c2[C@H]1Cc1ccc(O)c(O)c1-3,77*,.,.,.,.,HTRA1 inh conf=66*
CCc1ccc(N2C(=O)NC(=O)/C(=C\c3cccn3CCOc3ccc(C(C)C)cc3)C2=O)cc1,-2,1,-1,0,0,
O=c1[nH]c(=O)n(CCc2ccccc2)c(O)c1C=NCc1ccc2c(c1)OCO2,-3,6,-6,2,3,
CC[C@H](C)/C=C(C)/C=C/C1=CC2=C(Cl)C(=O)[C@@](C)(OC(C)=O)C(=O)C2=CO1,78*,.,.,.,.,
CCN(CCO)c1ccc(N=Cc2c(O)n(C)c(=S)[nH]c2=O)cc1,.,14,0,21*,-3,
CC(C)(C)c1ccc(O)c(N=Cc2c(O)ccc3ccccc23)c1,50*,24,12,31*,11,HTRA1 inh conf=63*
C#C[C@]1(O)CC[C@H]2[C@@H]3[C@H](O)C[C@H]4C[C@@H](O)CC[C@]4(C)[C@H]3CC[C@@]21C,11,1,4,0,1,
CCCCn1c(O)c(C(C)=NCC2CCCO2)c(=O)[nH]c1=O (stereo not given),4,4,-6,0,2,
CCN1CCN(c2cc(N3CCCC3)c([N+](=O)[O-])cc2F)CC1,3,5,6,1,-2,
c1ccc(Nc2ccc(Nc3ccccc3)cc2)cc1,56*,26,10,9,4,HTRA1 inh conf=43*
Cc1cc(OC(=O)c2ccco2)c2c3c(c(=O)oc2c1)CCCC3,42*,-3,-1,-4,0,HTRA1 inh conf=33
Cc1cccc(N2C(=O)/C(=C/c3ccc(CN(CCC#N)S(C)(=O)=O)o3)C(=O)NC2=S)c1,6,11,-3,41*,-1,
O=C(Cn1nc(-c2ccccc2)ccc1=O)N1CCC2(CC1)OCCO2,2,-1,-2,1,-4,
CC(C)C[C@H]1C(=O)N2CCC[C@H]2[C@]2(O)O[C@](NC(=O)[C@@H]3C=C4c5cccc6[nH]cc(c56)C[C@H]4N(C)C3)(C(C)C)C(=O)N12,42*,.,.,.,.,
CC(=O)OC1CCC2(C)C(CC(=O)C3C2CCC2(C)C(OC(C)=O)CCC32)C1 (stereo not given),0,-2,0,-4,-2,
CCOC(=O)[C@]1(C#N)[C@@H]2C=CC(C(C)=O)=CN2[C@@H](C(N)=O)[C@@H]1c1ccsc1,-5,19,17*,15,-3,
SMILES,HTRA1 inh,mABHD4 FP,SIAE primary,PRMT1 inh,TCR-CD3 inh,others
O=C(c1ccccc1)C(CN1CCCC1)c1ccccc1 (stereo not given),0,-5,0,6,-4,
O=C1NC(=S)N(C2CC2)C(=O)/C1=C/c1ccc2c(c1)CCN2CCCCl,23,8,-8,35*,-3,
CCCNC1=C(C)C(=O)C2=C(C1=O)C(COC(N)=O)[C@]1(OC)C3NC3CN21 (stereo not given in full),12,22,10,6,27*,
O=[N+]([O-])c1ccc(N(CCO)CCO)c2c1no[n+]2[O-],6,-6,-16,19,-1,
Cn1c(=O)c2c(nc(-c3ccc(N(CCCl)CCCl)cc3)n2C)n(C)c1=O,-3,6,2,-2,-10,
CN1CCN(c2ccc(N)cc2Cl)CC1,.,15,8,-2,-3,
CCCCCCn1c(O)c(C=Nc2ccccc2N2CCOCC2)c(=O)[nH]c1=S,.,-1,0,13,2,
C=Cn1ccnc1P(=S)(c1nccn1C=C)c1nccn1C=C,41*,5,1,0,5,HTRA1 inh conf=43*
COc1cc(C2c3cc4c(c(O)c3CC3COC(=O)C32)OCO4)cc(OC)c1OC (stereo not given),-6,-4,5,1,7,
O=C(Cn1ncc2c3ccccc3n(Cc3ccc(F)cc3)c2c1=O)N1CCC2(CC1)OCCO2,-3,.,.,.,.,
Cc1ccc(CN(Cc2ccccc2)C(=S)NCC(=O)N2CCC3(CC2)OCCO3)o1,0,-4,-8,-1,5,
COc1ccc(N2C(=O)/C(=C/c3ccc(C)o3)C(=O)NC2=S)cc1,8,9,7,11,-1,
COC(=O)CSC1=NN1c1cc(C)nc(N)n1,6,0,-1,-6,-2,
COc1cc2c(cc1OC)-c1c(OC)c(OC)cc3c1[C@H](C2)N(C)CC3,15,17,10,0,-3,
CCSP1(=S)N=C(N2CCOCC2)C(C#N)=C2CCCN21 (stereo not given),-1,-3,0,-2,2,
CCOC(=O)c1cccc(C2=C(CNC(=O)c3nccs3)[C@H]3CC[C@@H](C2)N3Cc2ccccc2)c1,-14,8,8,-2,-4,
CN(C)c1ccc(C=C2C(=O)NC(=O)NC2=O)cc1,-1,1,1,7,-3,
O=C1CC=C2C3CC4N(CCC45c4cc(O)c(O)cc4N1C25)CC3=CCBr (stereo not given),11,20,4,16,50*,
CC1CCN(C(CC(=O)c2ccccc2)C(=O)c2ccccc2)CC1 (stereo not given),-27,-6,1,72*,4,
COc1ccc(/C=C2\C(=O)NC(=S)N(C)C2=O)cc1C,9,4,-9,45*,0,
CCC(C)/C=C(C)/C=C/C1=CC2=C(Cl)C(=O)C(C)(OC(C)=O)C(=O)C2=CO1 (stereo not given),44*,.,.,.,.,HTRA1 inh conf=68*
CC1Oc2cc3c(-c4c(O)cc(O)c5c(O)c6c(cc45)OC(C)C(C)C6=O)c(O)cc(O)c3c(O)c2C(=O)C1C (stereo not given),66*,.,.,.,.,HTRA1 inh conf=81*
Cc1ccc2c(c1)N(N=O)CCC2,5,8,1,-2,6,
COc1ccc(CN2Cc3cc(N4CCCCC4)ccc3-n3nncc3C2)cc1,.,-2,4,-3,-4,
